Here are results for 39 compounds from ChEMBL document CHEMBL3045596, “Synthesis and herbicidal activity of 12-(aryloxyacyloxyimino)-1,15-pentadecanlactone derivatives” (J Agric Food Chem, 2009).

Common to all, as to format: functional, organism-based
Assay [1] relates to Amaranthus tricolor. Briefly: Herbicidal activity against Amaranthus tricolor assessed as plant dead at 25 to 32 degC measured after 7 days. The following applies: 168 h. A digest of the protocol:
(§1)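 Seedlings grown at 25-32 °C for about 7 days, then thinned to thirty plants per cup at the two-leaf stage. Emulsion (1 mL per cup) applied by Potter spray tower, after which plants were kept at 25-32 °C. Three replicates per concentration.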

For assay [2], the system named is Oryza sativa. The experiment in a line: Herbicidal activity against Oryza sativa (rice) assessed as plant dead at 25 to 32 degC measured after 7 days. The settings on record: 168 h. The gist of the method:
as §1

Assay [3] relates to Glycine max. The experiment in a line: Herbicidal activity against Glycine max (soybean) assessed as plant dead at 25 to 32 degC measured after 7 days. The settings on record: 168 h. A digest of the protocol:
as §1

Assay [4] relates to Zea mays. The experiment in a line: Herbicidal activity against Zea mays (maize) assessed as plant dead at 25 to 32 degC measured after 7 days. The following applies: 168 h. The gist of the method: as §1
The subject of assay [5] is Cucumis sativus. The experiment in a line: Herbicidal activity against Cucumis sativus (cucumber) assessed as plant dead at 25 to 32 degC measured after 7 days. The settings on record: 168 h. The gist of the method:
as §1

In assay [6] the test system is Triticum aestivum. Briefly: Herbicidal activity against Triticum aestivum L. (wheat) assessed as plant dead at 25 to 32 degC measured after 7 days. The following applies: 168 h. The gist of the method: as §1
The subject of assay [7] is Lolium arundinaceum. Briefly: Herbicidal activity against Festuca arundinacea assessed as plant dead at 25 to 32 degC measured after 7 days. The settings on record: L., 168 h. The gist of the method:
as §1

Assay [8] concerns Vigna radiata var. radiata. The experiment in a line: Herbicidal activity against Vigna radiata var. radiata assessed as plant dead at 25 to 32 degC measured after 7 days. The following applies: 168 h. A digest of the protocol:
as §1

Values after ≈ are worked out from the molar mass of the structure shown.

By EC50 is commonly meant the concentration needed to bring the measured effect to its halfway point. With `Cc1cc(OC(C)(C)C(=O)ON=C2CCCCCCCCCCC(=O)OCCC2)ccc1Cl`, in assay [1], the EC50 is 50.1 µg/mL (≈ 104 µM).

Take `CC(C)(Oc1ccc(Cl)cc1)C(=O)ON=C1CCCCCCCCCCC(=O)OCCC1`: the EC50 in assay [1] came to 46.5 µg/mL (≈ 99.8 µM). With `Cc1ccc(OC(C)(C)C(=O)ON=C2CCCCCCCCCCC(=O)OCCC2)cc1`, the EC50 in assay [1] was determined as 55.4 µg/mL (≈ 124 µM).

For `CC(C)(Oc1ccccc1)C(=O)ON=C1CCCCCCCCCCC(=O)OCCC1`, in assay [1], the EC50 turned out to be 34.6 µg/mL (≈ 80.2 µM). The same measure, in the same setting: the result for `Cc1cc(Cl)ccc1OCC(=O)ON=C1CCCCCCCCCCC(=O)OCCC1` reads 19.6 µg/mL (≈ 43.4 µM). Consider `O=C1CCCCCCCCCCC(=NOC(=O)COc2ccc(Cl)cc2Cl)CCCO1`, for which the EC50 is 2.5 µg/mL (≈ 5.29 µM) in assay [2]; 14.4 µg/mL (≈ 30.5 µM) in assay [3]; 0.3 µg/mL (≈ 0.635 µM) in assay [4]; 1.5 µg/mL (≈ 3.18 µM) in assay [5]; 38.4 µg/mL (≈ 81.3 µM) in assay [6]; 50.2 µg/mL (≈ 106 µM) in assay [7]. Also, the EC50 in assay [1] came to 7.7 µg/mL (≈ 16.3 µM); in assay [8], 2.8 µg/mL (≈ 5.93 µM). As to `O=C1CCCCCCCCCCC(=NOC(=O)COc2ccc(Br)cc2Cl)CCCO1`, the EC50 in assay [1] is 16.9 µg/mL (≈ 32.7 µM). Still for that read-out and setting: the result for `CC(Oc1ccccc1)C(=O)ON=C1CCCCCCCCCCC(=O)OCCC1` (stereo unspecified) reads 22.4 µg/mL (≈ 53.6 µM). Same read-out and setting: then `Cc1ccc(OC(C)C(=O)ON=C2CCCCCCCCCCC(=O)OCCC2)cc1` (stereo unspecified), with 35.9 µg/mL (≈ 83.2 µM); and `CC(Oc1ccccc1Cl)C(=O)ON=C1CCCCCCCCCCC(=O)OCCC1` (stereo unspecified), with 18 µg/mL (≈ 39.8 µM); and `CC(Oc1cccc(Cl)c1)C(=O)ON=C1CCCCCCCCCCC(=O)OCCC1` (stereo unspecified), with 25.1 µg/mL (≈ 55.5 µM). Same read-out and setting: the result for `CC(Oc1ccc(Cl)cc1)C(=O)ON=C1CCCCCCCCCCC(=O)OCCC1` (stereo unspecified) reads 17.8 µg/mL (≈ 39.4 µM); that for `Cc1cccc(OC(C)C(=O)ON=C2CCCCCCCCCCC(=O)OCCC2)c1C` (stereo unspecified), 49.6 µg/mL (≈ 111 µM); that for `Cc1cc(OC(C)C(=O)ON=C2CCCCCCCCCCC(=O)OCCC2)ccc1Cl` (stereo unspecified), 9.5 µg/mL (≈ 20.4 µM). As for `CC(Oc1ccc(Cl)cc1Cl)C(=O)ON=C1CCCCCCCCCCC(=O)OCCC1` (stereo unspecified), the EC50 in assay [1] was found to be 13.5 µg/mL (≈ 27.8 µM). Same read-out and setting: then `CC1CCC(=NOC(=O)COc2ccc(Cl)cc2)CCCCCCCCCCC(=O)O1` (stereo unspecified), with 12.4 µg/mL (≈ 27.4 µM); and `Cc1cc(Cl)ccc1OCC(=O)ON=C1CCCCCCCCCCC(=O)OC(C)CC1` (stereo unspecified), with 8 µg/mL (≈ 17.2 µM). In the case of `Cc1cc(OCC(=O)ON=C2CCCCCCCCCCC(=O)OC(C)CC2)ccc1Cl` (stereo unspecified), in assay [1], the EC50 was 3.4 µg/mL (≈ 7.3 µM). Consider `CC1CCC(=NOC(=O)COc2ccc(Cl)cc2Cl)CCCCCCCCCCC(=O)O1` (stereo unspecified), for which, in assay [1], the EC50 is 8.2 µg/mL (≈ 16.9 µM). Take `CC1CCC(=NOC(=O)COc2ccc(Br)cc2Cl)CCCCCCCCCCC(=O)O1` (stereo unspecified): in assay [1], the EC50 was found to be 14.4 µg/mL (≈ 27.1 µM). Still for that read-out and setting: the result for `CC1CCC(=NOC(=O)C(C)Oc2ccc(Cl)cc2)CCCCCCCCCCC(=O)O1` (stereo unspecified) reads 4.8 µg/mL (≈ 10.3 µM). On the same count and under the same terms, then `O=C1CCCCCCCCCC/C(=N/OC(=O)COc2ccc(Cl)cc2)CCCO1`, with 16.3 µg/mL (≈ 37.2 µM); and `O=C1CCCCCCCCCC/C(=N\OC(=O)COc2ccc(Cl)cc2)CCCO1`, with 15.7 µg/mL (≈ 35.8 µM).

As to `Cc1cc(Cl)ccc1OCC(=O)O/N=C1/CCCCCCCCCCC(=O)OCCC1`, the EC50 in assay [1] came to 18.2 µg/mL (≈ 40.3 µM). Still for that read-out and setting: the result for `Cc1cc(Cl)ccc1OCC(=O)O/N=C1\CCCCCCCCCCC(=O)OCCC1` reads 18.3 µg/mL (≈ 40.5 µM); that for `O=C1CCCCCCCCCC/C(=N/OC(=O)COc2ccc(Br)cc2Cl)CCCO1`, 14.7 µg/mL (≈ 28.4 µM). Same read-out and setting: the result for `O=C1CCCCCCCCCC/C(=N\OC(=O)COc2ccc(Br)cc2Cl)CCCO1` reads 14.4 µg/mL (≈ 27.9 µM); that for `O=C1CCCCCCCCCCC(=NOC(=O)COc2ccccc2)CCCO1`, 73.2 µg/mL (≈ 181 µM); that for `Cc1ccccc1OCC(=O)ON=C1CCCCCCCCCCC(=O)OCCC1`, 117 µg/mL (≈ 281 µM).

Regarding `Cc1ccc(OCC(=O)ON=C2CCCCCCCCCCC(=O)OCCC2)cc1`, in assay [1], the EC50 worked out at 55.4 µg/mL (≈ 133 µM). Regarding `COc1ccc(OCC(=O)ON=C2CCCCCCCCCCC(=O)OCCC2)cc1`, the EC50 in assay [1] is 48.8 µg/mL (≈ 113 µM).

`O=C1CCCCCCCCCCC(=NOC(=O)COc2ccccc2Cl)CCCO1`: the EC50 in assay [1] was determined as 30.6 µg/mL (≈ 69.9 µM). Still for that read-out and setting: the result for `O=C1CCCCCCCCCCC(=NOC(=O)COc2cccc(Cl)c2)CCCO1` reads 23.8 µg/mL (≈ 54.3 µM); that for `O=C1CCCCCCCCCCC(=NOC(=O)COc2ccc(Cl)cc2)CCCO1`, 18.2 µg/mL (≈ 41.6 µM). Take `O=C1CCCCCCCCCCC(=NOC(=O)COc2cccc([N+](=O)[O-])c2)CCCO1`: the EC50 in assay [1] amounted to 80.9 µg/mL (≈ 180 µM).

`Cc1cccc(OCC(=O)ON=C2CCCCCCCCCCC(=O)OCCC2)c1C`: the EC50 in assay [1] is 52.4 µg/mL (≈ 121 µM). On the same count and under the same terms, the result for `Cc1ccc(OCC(=O)ON=C2CCCCCCCCCCC(=O)OCCC2)cc1C` reads 55.4 µg/mL (≈ 128 µM). Take `O=C(O)COc1ccc(Cl)cc1Cl` [2,4-DICHLOROPHENOXYACETIC ACID]: in assay [1], the EC50 came to 117 µg/mL (≈ 531 µM).

Consider `COC(=O)c1ccccc1S(=O)(=O)NC(=O)N(C)c1nc(C)nc(OC)n1` [TRIBENURON METHYL], for which, in assay [1], the EC50 was 22.4 µg/mL (≈ 56.7 µM).
